Measurements pooled from the literature.
RPS6KA1 C-terminal kinase domain: Ribosomal protein S6 kinase alpha-1, C-terminal kinase domain (RPS6KA1, Homo sapiens, UniProt Q15418)
RPS6KA1: Ribosomal protein S6 kinase alpha-1 (RPS6KA1, Homo sapiens, UniProt Q15418)

Structure (SMILES)	target	assay	setting	endpoint	result
Nc1ncc(-c2nc(N3CCOCC3)nc(N3CCOCC3)n2)c(C(F)F)n1	RPS6KA1 C-terminal kinase domain	binding, competition with immobilised ligand	10 µM	remaining binding	88%
N#CC1(c2ccccn2)CCN(Cc2cc(C(=O)O)c(=O)n3ccccc23)CC1	RPS6KA1 C-terminal kinase domain	cell-free assay, competition with immobilised ligand	1 µM	remaining binding	100%
Cn1cc(-c2cc(F)cc(N3CCn4c(cc5c4CCCC5)C3=O)c2CO)cc(Nc2ccc(N3CCN(C4COC4)CC3)cn2)c1=O	RPS6KA1	enzyme activity, inhibitor	0.1 µM	inhibition	0%
Cn1cncc1[C@@](O)(COc1ccc(C#N)cc1-c1ccc(OC(F)(F)F)cc1)c1ccc(C#N)cc1	RPS6KA1 C-terminal kinase domain	cell-free assay, competition with immobilised ligand	1 µM	remaining binding	100%
C#Cc1n[nH]c2c(-c3cn([C@@H](C)c4ccccn4)c(=O)[nH]c3=O)cc(F)cc12	RPS6KA1	enzyme activity, inhibitor	0.1 µM	inhibition	7.4%
O=c1[nH]c2ccccc2n1C1CCN(Cc2ccc(-c3[nH]c4cc5ncnc5cc4nc3-c3ccccc3)cc2)CC1	RPS6KA1	cell-free assay	0.5 µM	remaining signal	101%
Cc1nn(C)cc1-c1nc2c(N3CCN(Cc4ccc(Cl)cc4)CC3)c(Cl)cnc2[nH]1	Ribosomal protein S6 kinase alpha-1, N-terminal kinase domain (RPS6KA1, Homo sapiens, UniProt Q15418)	binding, competition with immobilised ligand	1 µM	remaining binding	100%
CC(C)(C)c1cc(C=C(C#N)C#N)cc(Br)c1O	RPS6KA1	enzyme activity, inhibitor	0.5 µM	remaining activity	104%
C#Cc1n[nH]c2c(-c3cn([C@@H](C)c4ccccc4)c(=O)[nH]c3=O)cc(F)cc12	RPS6KA1	enzyme activity, inhibitor	0.1 µM	inhibition	6.2%
Cn1cc(-c2cccc(N3CCc4c(sc5c4CC(C)(C)C5)C3=O)c2CO)cc(Nc2ccncn2)c1=O	RPS6KA1	enzyme activity, inhibitor	1 µM	inhibition	-1%
